Assay results: ChEMBL document CHEMBL1629690, “Development of hexadecyloxypropyl tenofovir (CMX157) for treatment of infection caused by wild-type and nucleoside/nucleotide-resistant HIV” (Antimicrob Agents Chemother, 2010)

test system: Human immunodeficiency virus 1; test: Antiviral activity against HIV1 isolate 162 harboring reverse transcriptase A62V/V75I/F77L/Y115F/F116Y/Q151M/M184V mutant gene by phenosense assay; format: functional, organism-based; conditions: Human immunodeficiency virus 1, isolate 162
In short: (§1)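 Recombinant-virus PhenoSense HIV assay run on a panel of 30 NRTI-resistant HIV-1 mutants and two wild-type viruses. Each virus is tested across increasing drug concentrations to give an inhibition curve and EC50. Fold change is the test recombinant EC50 divided by the EC50 of the drug-sensitive wild-type reference virus.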

**Q.** Which EC50 does the source give for Nc1nc(=O)n([C@@H]2CS[C@H](CO)O2)cc1F [EMTRICITABINE] here?
**A.** Its EC50 is > 100 µM.

test system: Human immunodeficiency virus 1; test: Antiviral activity against HIV1 isolate 071 harboring reverse transcriptase 65R/S68N/184V mutant gene by phenosense assay; format: functional, organism-based; conditions: Human immunodeficiency virus 1, isolate 071; in short: as §1

**Q.** Nc1nc(=O)n([C@@H]2CS[C@H](CO)O2)cc1F [EMTRICITABINE] was tested. Which EC50 did it give?
**A.** The EC50 was > 100 µM.

test system: Human immunodeficiency virus 1; test: Antiviral activity against HIV1 isolate 157 harboring reverse transcriptase L74V/M184V mutant gene by phenosense assay; format: functional, organism-based; conditions: Human immunodeficiency virus 1, isolate 157; in short: as §1

**Q.** For Nc1nc(=O)n([C@@H]2CS[C@H](CO)O2)cc1F [EMTRICITABINE], which EC50 is on record?
**A.** The EC50 was > 100 µM.

test system: Human immunodeficiency virus 1; test: Antiviral activity against HIV1 isolate 060 harboring reverse transcriptase M41L/D67N/K70R/L210W/T215Y/K219E mutant gene by phenosense assay; format: functional, organism-based; conditions: Human immunodeficiency virus 1, isolate 060; in short: as §1

**Q.** Which EC50 does the source give for Nc1nc(=O)n([C@@H]2CS[C@H](CO)O2)cc1F [EMTRICITABINE] here?
**A.** Its EC50 is 11 µM.

test system: Human immunodeficiency virus 1; test: Antiviral activity against HIV1 isolate 200 harboring reverse transcriptase M41L/L210W/T215Y mutant gene by phenosense assay relative to wild type; format: functional; conditions: not given; in short: as §1

**Q.** With Nc1nc(=O)n([C@@H]2CS[C@H](CO)O2)cc1F [EMTRICITABINE] as the compound, how does the “fold change (FC)” value read?
**A.** The value was 3.7.

test system: Human immunodeficiency virus 1; test: Antiviral activity against HIV1 isolate 217 harboring reverse transcriptase D67N/K70E/M184V mutant gene by phenosense assay relative to wild type; format: functional; conditions: not given
In short: (§2)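 PhenoSense HIV recombinant virus assay: patient-derived HIV-1 with major NRTI resistance mutations tested against increasing drug concentrations to give inhibition curves. EC50 is the concentration giving 50% inhibition. Fold change is the test recombinant EC50 divided by the EC50 of a drug-sensitive wild-type reference virus. Panel of 30 NRTI-resistant isolates plus two wild-type viruses.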

**Q.** For Nc1nc(=O)n([C@@H]2CS[C@H](CO)O2)cc1F [EMTRICITABINE], which “fold change (FC)” value is on record?
**A.** Its value is >88.

test system: Human immunodeficiency virus 1; test: Antiviral activity against HIV1 isolate 160 harboring reverse transcriptase S68G/V75(I/T)/F77L/Y115F/F116Y /Q151M mutant gene by phenosense assay; format: functional, organism-based; conditions: Human immunodeficiency virus 1, isolate 160; in short: as §1

**Q.** For Nc1nc(=O)n([C@@H]2CS[C@H](CO)O2)cc1F [EMTRICITABINE], which EC50 is on record?
**A.** Its EC50 is 35 µM.

test system: Human immunodeficiency virus 1; test: Antiviral activity against HIV1 isolate 071 harboring reverse transcriptase 65R/S68N/184V mutant gene by phenosense assay relative to wild type; format: functional; conditions: not given; in short: as §1

**Q.** How did the “fold change (FC)” value turn out when Nc1nc(=O)n([C@@H]2CS[C@H](CO)O2)cc1F [EMTRICITABINE] was run?
**A.** Its value is >88.

test system: Human immunodeficiency virus 1; test: Antiviral activity against HIV1 isolate 157 harboring reverse transcriptase L74V/M184V mutant gene by phenosense assay relative to wild type; format: functional; conditions: not given; in short: as §1

**Q.** With Nc1nc(=O)n([C@@H]2CS[C@H](CO)O2)cc1F [EMTRICITABINE] as the compound, how does the “fold change (FC)” value read?
**A.** The value was >88.

test system: Human immunodeficiency virus 1; test: Antiviral activity against HIV1 isolate 153 harboring reverse transcriptase L74V mutant gene by phenosense assay; format: functional, organism-based; conditions: Human immunodeficiency virus 1, isolate 153; in short: as §1

**Q.** Nc1nc(=O)n([C@@H]2CS[C@H](CO)O2)cc1F [EMTRICITABINE] was tested. Which EC50 did it give?
**A.** Its EC50 is 2.1 µM.

test system: Human immunodeficiency virus 1; test: Antiviral activity against HIV1 isolate 070 harboring reverse transcriptase 65R/S68G mutant gene by phenosense assay relative to wild type; format: functional; conditions: not given; in short: as §1

**Q.** Which “fold change (FC)” value does the source give for Nc1nc(=O)n([C@@H]2CS[C@H](CO)O2)cc1F [EMTRICITABINE] here?
**A.** The value was 17.

test system: Human immunodeficiency virus 1; test: Antiviral activity against HIV1 isolate 060 harboring reverse transcriptase M41L/D67N/K70R/L210W/T215Y/K219E mutant gene by phenosense assay relative to wild type; format: functional; conditions: not given; in short: as §1

**Q.** Nc1nc(=O)n([C@@H]2CS[C@H](CO)O2)cc1F [EMTRICITABINE] was tested. Which “fold change (FC)” value did it give?
**A.** The value was 6.9.

test system: Human immunodeficiency virus 1; test: Antiviral activity against HIV1 isolate 061 harboring reverse transcriptase M41L/D67N/K70R/M184V/L210W/T215Y/K219E mutant gene by phenosense assay; format: functional, organism-based; conditions: Human immunodeficiency virus 1, isolate 061; in short: as §1

**Q.** For Nc1nc(=O)n([C@@H]2CS[C@H](CO)O2)cc1F [EMTRICITABINE], which EC50 is on record?
**A.** The EC50 was > 100 µM.

test system: Human immunodeficiency virus 1; test: Antiviral activity against HIV1 isolate 211 harboring reverse transcriptase D67N/K70R/T215F/K219E/M184V mutant gene by phenosense assay relative to wild type; format: functional; conditions: not given; in short: as §2

**Q.** How did the “fold change (FC)” value turn out when Nc1nc(=O)n([C@@H]2CS[C@H](CO)O2)cc1F [EMTRICITABINE] was run?
**A.** The value was >88.

test system: Human immunodeficiency virus 1; test: Antiviral activity against HIV1 isolate 212 harboring reverse transcriptase L210W/T215Y mutant gene by phenosense assay; format: functional, organism-based; conditions: Human immunodeficiency virus 1, isolate 212; in short: as §2

**Q.** Nc1nc(=O)n([C@@H]2CS[C@H](CO)O2)cc1F [EMTRICITABINE] was tested. Which EC50 did it give?
**A.** The EC50 was 2.6 µM.

test system: Human immunodeficiency virus 1; test: Antiviral activity against HIV1 isolate 070 harboring reverse transcriptase 65R/S68G mutant gene by phenosense assay; format: functional, organism-based; conditions: Human immunodeficiency virus 1, isolate 070; in short: as §1

**Q.** For Nc1nc(=O)n([C@@H]2CS[C@H](CO)O2)cc1F [EMTRICITABINE], which EC50 is on record?
**A.** The EC50 was 19 µM.

test system: Human immunodeficiency virus 1; test: Antiviral activity against HIV1 isolate 188 harboring reverse transcriptase T215Y/M184V mutant gene by phenosense assay; format: functional, organism-based; conditions: Human immunodeficiency virus 1, isolate 188; in short: as §1

**Q.** Which EC50 does the source give for Nc1nc(=O)n([C@@H]2CS[C@H](CO)O2)cc1F [EMTRICITABINE] here?
**A.** Its EC50 is > 100 µM.

test system: Human immunodeficiency virus 1; test: Antiviral activity against HIV1 isolate 067 harboring reverse transcriptase A62V/D67G/T69SVG/V75I/T215I mutant gene by phenosense assay; format: functional, organism-based; conditions: Human immunodeficiency virus 1, isolate 067; in short: as §1

**Q.** Nc1nc(=O)n([C@@H]2CS[C@H](CO)O2)cc1F [EMTRICITABINE] was tested. Which EC50 did it give?
**A.** Its EC50 is 30 µM.

test system: Human immunodeficiency virus 1; test: Antiviral activity against HIV1 isolate 192 harboring reverse transcriptase M41L/T215Y mutant gene by phenosense assay; format: functional, organism-based; conditions: Human immunodeficiency virus 1, isolate 192; in short: as §1

**Q.** How did the EC50 turn out when Nc1nc(=O)n([C@@H]2CS[C@H](CO)O2)cc1F [EMTRICITABINE] was run?
**A.** Its EC50 is 3.1 µM.

test system: Human immunodeficiency virus 1; test: Antiviral activity against HIV1 isolate 215 harboring reverse transcriptase D67N/K70E mutant gene by phenosense assay; format: functional, organism-based; conditions: Human immunodeficiency virus 1, isolate 215; in short: as §2

**Q.** Which EC50 does the source give for Nc1nc(=O)n([C@@H]2CS[C@H](CO)O2)cc1F [EMTRICITABINE] here?
**A.** Its EC50 is 3.4 µM.

test system: Human immunodeficiency virus 1; test: Antiviral activity against HIV1 isolate 061 harboring reverse transcriptase M41L/D67N/K70R/M184V/L210W/T215Y/K219E mutant gene by phenosense assay relative to wild type; format: functional; conditions: not given; in short: as §1

**Q.** Which “fold change (FC)” value does the source give for Nc1nc(=O)n([C@@H]2CS[C@H](CO)O2)cc1F [EMTRICITABINE] here?
**A.** Its value is >63.

test system: Human immunodeficiency virus 1; test: Antiviral activity against HIV1 isolate 192 harboring reverse transcriptase M41L/T215Y mutant gene by phenosense assay relative to wild type; format: functional; conditions: not given; in short: as §1

**Q.** For Nc1nc(=O)n([C@@H]2CS[C@H](CO)O2)cc1F [EMTRICITABINE], which “fold change (FC)” value is on record?
**A.** Its value is 2.7.

test system: Human immunodeficiency virus 1; test: Antiviral activity against HIV1 isolate 180 harboring reverse transcriptase K65R mutant gene obtained as site-directed mutant of NL4-3 by phenosense assay relative to wild type; format: functional; conditions: not given; in short: as §1

**Q.** Which “fold change (FC)” value does the source give for Nc1nc(=O)n([C@@H]2CS[C@H](CO)O2)cc1F [EMTRICITABINE] here?
**A.** The value was 11.

test system: Human immunodeficiency virus 1; test: Antiviral activity against HIV1 isolate 056 expressing wild type reverse transcriptase gene by phenosense assay; format: functional, organism-based; conditions: Human immunodeficiency virus 1, isolate 056
In short: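 In the PhenoSense recombinant virus assay, virus was tested against increasing drug concentrations. EC50 came from the inhibition curve and was compared with a drug-sensitive reference virus.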

**Q.** Nc1nc(=O)n([C@@H]2CS[C@H](CO)O2)cc1F [EMTRICITABINE] was tested. Which EC50 did it give?
**A.** The EC50 was 0.89 µM.

test system: Human immunodeficiency virus 1; test: Antiviral activity against HIV1 isolate 058 harboring reverse transcriptase M41L/D67N/K70R/L210W/T215F/K219Q mutant gene by phenosense assay; format: functional, organism-based; conditions: Human immunodeficiency virus 1, isolate 058; in short: as §1

**Q.** With Nc1nc(=O)n([C@@H]2CS[C@H](CO)O2)cc1F [EMTRICITABINE] as the compound, how does the EC50 read?
**A.** Its EC50 is 5.7 µM.

test system: Human immunodeficiency virus 1; test: Antiviral activity against HIV1 isolate 067 harboring reverse transcriptase A62V/D67G/T69SVG/V75I/T215I mutant gene by phenosense assay relative to wild type; format: functional; conditions: not given; in short: as §1

**Q.** How did the “fold change (FC)” value turn out when Nc1nc(=O)n([C@@H]2CS[C@H](CO)O2)cc1F [EMTRICITABINE] was run?
**A.** The value was 26.

test system: Human immunodeficiency virus 1; test: Antiviral activity against HIV1 isolate 174 harboring reverse transcriptase M184V mutant gene obtained as site-directed mutant of NL4-3 by phenosense assay; format: functional, organism-based; conditions: Human immunodeficiency virus 1, isolate 174; in short: as §1

**Q.** With Nc1nc(=O)n([C@@H]2CS[C@H](CO)O2)cc1F [EMTRICITABINE] as the compound, how does the EC50 read?
**A.** Its EC50 is > 100 µM.
